These results are taken from ChEMBL document CHEMBL3399946, “Structure-activity relationships of substituted 1H-indole-2-carboxamides as CB1 receptor allosteric modulators” (Bioorg Med Chem, 2015).

For orientation: inhibition means the relative decrease from the control value, in per cent. What is called IC50 is the concentration at which inhibition is half-maximal.

Assay [1] concerns the target Cannabinoid receptor 2 (Homo sapiens) (UniProt P34972). As to the kind of experiment: Antagonist activity at human CB2 receptor expressed in CHO-RD-HGA16 cells assessed as inhibition of CP55940-induced calcium mobilization at 10 uM incubated for 15 mins prior to CP55940 addition by FLIPR assay. The assay is classed as functional, cell-based. (In general: Calcium assays in cells follow changes in intracellular calcium, usually with a dye or a luminescent sensor.)

Assay [2] has the same target. As to the kind of experiment: Agonist activity at human CB2 receptor expressed in CHO-RD-HGA16 cells at 10 uM after 15 mins by FLIPR assay relative to CP55940. Type of assay: cell-based. The procedure, abridged: (§1)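 Stably transfected CHO-RD-HGA16 cells (human CB1, or CB2 for line 2) seeded the day before (CB1 25,000, CB2 30,000 cells/well), cultured overnight at 37°C, 5% CO2. Loaded 45 min at 37°C with Calcium 5 dye in HBSS/20 mM HEPES/2.5 mM probenecid, pH 7.4.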

The target in assay [3] is T1, Cannabinoid receptor 1 (Homo sapiens, UniProt P21554). As to the kind of experiment: Antagonist activity at human CB1 receptor expressed in CHO-RD-HGA16 cells assessed as inhibition of CP55940-induced calcium mobilization incubated for 15 mins prior to CP55940 addition by FLIPR assay. Type of assay: functional, cell-based.
T1 sequence (P21554 whole entry): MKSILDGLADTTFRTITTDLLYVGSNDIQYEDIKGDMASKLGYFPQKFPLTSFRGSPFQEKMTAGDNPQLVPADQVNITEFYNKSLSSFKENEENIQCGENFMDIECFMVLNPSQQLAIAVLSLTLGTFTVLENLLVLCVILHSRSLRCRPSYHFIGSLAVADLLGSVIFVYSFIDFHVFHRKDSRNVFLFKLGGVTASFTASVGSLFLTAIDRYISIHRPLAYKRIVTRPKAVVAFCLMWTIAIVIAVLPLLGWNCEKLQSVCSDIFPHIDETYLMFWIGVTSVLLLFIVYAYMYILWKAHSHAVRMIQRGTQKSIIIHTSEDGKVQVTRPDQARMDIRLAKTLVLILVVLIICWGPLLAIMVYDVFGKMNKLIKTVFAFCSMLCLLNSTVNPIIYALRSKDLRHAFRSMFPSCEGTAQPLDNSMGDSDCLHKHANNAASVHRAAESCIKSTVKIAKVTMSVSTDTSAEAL
The target in assay [4] is T1, Cannabinoid receptor 1. Description: Agonist activity at human CB1 receptor expressed in CHO-RD-HGA16 cells at 10 uM after 15 mins by FLIPR assay relative to CP55940. Type of assay: cell-based. The procedure, abridged: as §1
Assay [5] concerns the target T1, Cannabinoid receptor 1. Description: Allosteric modulation of human CB1 receptor expressed in CHO-RD-HGA16 cells assessed as reduction of CP55940 Emax by calcium mobilization assay. Type of assay: functional, cell-based. The procedure, abridged:
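CB1-expressing CHO-RD-HGA16 cells seeded at 25,000/well the previous day and loaded with Calcium 5 dye for 45 min at 37°C (HBSS, 20 mM HEPES, 2.5 mM probenecid, pH 7.4). Pretreated 15 min at 37°C with a single concentration of test compound, then serial dilutions of CP55,940 added on FLIPR Tetra. Fluorescence plotted against agonist concentration.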

Chain of Cannabinoid receptor 2 (Homo sapiens) (P34972 whole entry): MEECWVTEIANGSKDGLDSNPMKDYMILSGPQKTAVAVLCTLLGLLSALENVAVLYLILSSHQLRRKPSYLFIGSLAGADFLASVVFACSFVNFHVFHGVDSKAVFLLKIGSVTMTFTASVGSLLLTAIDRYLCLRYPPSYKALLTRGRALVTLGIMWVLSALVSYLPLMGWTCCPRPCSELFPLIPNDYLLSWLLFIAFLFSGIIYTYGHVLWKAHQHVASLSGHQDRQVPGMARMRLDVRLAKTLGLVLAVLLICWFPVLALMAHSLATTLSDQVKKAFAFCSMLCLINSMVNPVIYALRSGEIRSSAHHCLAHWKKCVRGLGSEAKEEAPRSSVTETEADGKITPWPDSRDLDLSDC

As to `CCc1c(C(=O)NCCc2cccc(OC)c2)[nH]c2ccc(Cl)cc12`, the inhibition in assay [1] is -6%. The Activity in assay [2] and in assay [4] was under 30% in each case. Also, the IC50 in assay [3] was 2.1 µM.

With `CCc1c(C(=O)N2CCN(c3ccccc3)CC2)[nH]c2ccc(Cl)cc12`, the Activity in assay [2] and in assay [4] was under 30% throughout. The 50% inhibitory concentration (IC50) in assay [3] is over 10 µM.

As for `CCc1c(C(=O)NCCc2ccc(N(C)C)cc2)[nH]c2ccc(Cl)cc12`, the Activity in assay [2] and in assay [4] was under 30% throughout. Further, the IC50 in assay [3] was 0.787 µM.

Take `CCCN(CCC)c1ccc(CCNC(=O)c2[nH]c3ccc(Cl)cc3c2CC)cc1`: the Activity in assay [2] and in assay [4] was under 30% throughout. For the same compound, the IC50 in assay [3] was found to be 1.8 µM.

`CCc1c(C(=O)NCCc2cccc(N(C)C)c2)[nH]c2ccc(Cl)cc12`: the inhibition in assay [1] is -3.7%. Besides, the half-inhibitory concentration (IC50) in assay [3] was over 10 µM.

In the case of `CCc1c(C(=O)NC2CCN(Cc3ccccc3)C2)[nH]c2ccc(Cl)cc12` (configuration not stated), in assay [1], the inhibition was -6.2%. Further, the Activity in assay [2] and in assay [4] was under 30% throughout. For the same compound, the half-maximal inhibitory concentration (IC50) in assay [3] was determined as 4.76 µM.

With `CCc1c(C(=O)NCCc2cccc(Cl)c2)[nH]c2ccc(Cl)cc12`, the inhibition in assay [1] was determined as 24.8%. For the same compound, the Activity in assay [2] and in assay [4] was under 30% each time. Further, in assay [3], the 50% inhibitory concentration (IC50) is 0.831 µM.

With `CCc1c(C(=O)NCCc2cccc(O)c2)[nH]c2ccc(Cl)cc12`, the inhibition in assay [1] was -0.1%. In addition, the Activity in assay [2] and in assay [4] was under 30% in each case. Moreover, the IC50 in assay [3] was over 10 µM.

As for `CCc1c(C(=O)NCCc2ccc(Cl)cc2)[nH]c2ccc(Cl)cc12`, the inhibition in assay [1] was -4.8%. Moreover, the Activity in assay [2] and in assay [4] was under 30% each time. Further, in assay [3], the IC50 stood at 2.5 µM.

As for `CCc1c(C(=O)NCCc2ccc(OC)cc2)[nH]c2ccc(Cl)cc12`, the Activity in assay [2] and in assay [4] was under 30% each time. Further, in assay [3], the IC50 was 2.56 µM.

As for `CCc1c(C(=O)NCCc2ccc([N+](=O)[O-])cc2)[nH]c2ccc(Cl)cc12`, in assay [1], the inhibition is 34.8%. In addition, the Activity in assay [2] and in assay [4] was under 30% each time. For the same compound, the IC50 in assay [3] amounted to 5.74 µM.

Regarding `CCN(CC)c1ccc(CCNC(=O)c2cc3cc(Cl)ccc3[nH]2)cc1`, the Activity entry in assay [5] is “Dose-dependent effect”; in assay [2], under 30%; in assay [4] it was under 30%. Besides, in assay [1], the inhibition stood at 0.7%. For the same compound, in assay [3], the IC50 came to 0.079 µM.

With `CCCC(=O)Nc1ccc(CCNC(=O)c2[nH]c3ccc(Cl)cc3c2CC)cc1`, the inhibition in assay [1] is 43%. Also, the Activity in assay [2] and in assay [4] was under 30% each time. In addition, in assay [3], the IC50 was over 10 µM.

In the case of `CCc1c(C(=O)NCCc2ccc(C(C)(C)C)cc2)[nH]c2ccc(Cl)cc12`, the Activity in assay [2] and in assay [4] was under 30% throughout. Besides, in assay [3], the IC50 worked out at 2.43 µM.

In the case of `CCc1c(C(=O)Nc2cccc(-c3cccc(N(C)C)n3)c2)[nH]c2ccc(Cl)cc12`, the Activity in assay [2] and in assay [4] was under 30% each time. Further, the half-inhibitory concentration (IC50) in assay [3] was over 10 µM.

In the case of `CCc1c(C(=O)NCCc2ccccc2Cl)[nH]c2ccc(Cl)cc12`, the inhibition in assay [1] came to 28.5%. Also, the Activity in assay [2] and in assay [4] was under 30% in each case. The IC50 in assay [3] amounted to 5.81 µM.

Consider `CCc1c(C(=O)NCCc2ccc3c(c2)OCO3)[nH]c2ccc(Cl)cc12`, for which the inhibition in assay [1] amounted to 25.8%. Further, the Activity in assay [2] and in assay [4] was under 30% each time. Further, the IC50 in assay [3] was determined as 4.32 µM.

For `CCc1c(C(=O)NCCc2ccc(N(CC)CC)cc2)[nH]c2ccc(F)cc12`, the Activity in assay [2] and in assay [4] was under 30% each time. Further, the IC50 in assay [3] was 0.361 µM.

For the compound `CCc1c(C(=O)NCCc2ccc(N(C)C)cc2)[nH]c2ccc(F)cc12`, the Activity result was “Dose-dependent effect” in assay [5], under 30% in assay [2] and under 30% in assay [4]. For the same compound, the IC50 in assay [3] is 0.205 µM.

With `CCc1c(C(=O)NCCc2ccc(OC)c(O)c2)[nH]c2ccc(Cl)cc12`, in assay [1], the inhibition was -7%. Besides, the Activity in assay [2] and in assay [4] was under 30% throughout. For the same compound, in assay [3], the IC50 is over 10 µM.

For the compound `CCc1c(C(=O)NCCc2ccc(N(CC)CC)cc2)[nH]c2ccc(Cl)cc12`, the Activity in assay [2] and in assay [4] was under 30% throughout. In assay [3], the IC50 worked out at 0.483 µM.

For `CCc1c(C(=O)NCCc2ccc(N3CCCCC3)cc2)[nH]c2ccc(Cl)cc12`, the Activity entry is “Dose-dependent effect” in assay [5], under 30% in assay [2] and under 30% in assay [4]. Further, the IC50 in assay [3] was determined as 0.853 µM.

Take `CCc1c(C(=O)N2CCN(c3ccc(Cl)cc3)CC2)[nH]c2ccc(Cl)cc12`: the Activity in assay [2] and in assay [4] was under 30% in each case. In addition, the IC50 in assay [3] was over 10 µM.

For the compound `CCc1c(C(=O)NCCc2ccc(Cl)c(Cl)c2)[nH]c2ccc(Cl)cc12`, the inhibition in assay [1] is -3.2%. Further, the Activity in assay [2] and in assay [4] was under 30% in each case. Besides, the IC50 in assay [3] turned out to be 2.17 µM.

For the compound `CCCCCC(=O)Nc1ccc(CCNC(=O)c2[nH]c3ccc(Cl)cc3c2CC)cc1`, in assay [1], the inhibition was found to be 1%. In addition, the Activity in assay [2] and in assay [4] was under 30% throughout. The IC50 in assay [3] is over 10 µM.

Turning to `O=C(NCCc1ccc(N2CCCCC2)cc1)c1cc2cc(Cl)ccc2[nH]1`, in assay [1], the inhibition was determined as 15%. Also, the Activity in assay [2] and in assay [4] was under 30% throughout. In addition, the half-maximal inhibitory concentration (IC50) in assay [3] worked out at 0.212 µM.

Turning to `CCc1c(C(=O)NCCc2ccc(N3CCCCC3)cc2)[nH]c2ccc(F)cc12`, the Activity in assay [2] and in assay [4] was under 30% each time. Also, the IC50 in assay [3] is 0.605 µM.

In the case of `CCN(CC)c1ccc(CCNC(=O)c2cc3cc(F)ccc3[nH]2)cc1`, the Activity in assay [2] and in assay [4] was under 30% each time. In assay [3], the IC50 worked out at 0.318 µM.

Regarding `CCCCCCNc1ccc(CCNC(=O)c2[nH]c3ccc(Cl)cc3c2CC)cc1`, the Activity in assay [2] and in assay [4] was under 30% each time. Moreover, the 50% inhibitory concentration (IC50) in assay [3] came out at 3.62 µM.

Turning to `CCN(CC)c1ccc(CCNC(=O)c2[nH]c3ccc(F)cc3c2C)cc1`, the Activity in assay [2] and in assay [4] was under 30% throughout. For the same compound, the IC50 in assay [3] came out at 0.151 µM.

In the case of `O=C(NCCc1ccc(N2CCCCC2)cc1)c1cc2cc(F)ccc2[nH]1`, the inhibition in assay [1] worked out at 20.8%. In addition, the Activity in assay [2] and in assay [4] was under 30% throughout. For the same compound, in assay [3], the IC50 amounted to 0.319 µM.

For `CCc1c(C(=O)NCCc2ccc(NC(C)=O)cc2)[nH]c2ccc(Cl)cc12`, the inhibition in assay [1] was -3.3%. For the same compound, the Activity in assay [2] and in assay [4] was under 30% each time. Besides, the IC50 in assay [3] is over 10 µM.

In the case of `Cc1c(C(=O)NCCc2ccc(N3CCCCC3)cc2)[nH]c2ccc(F)cc12`, in assay [1], the inhibition is -8.2%. Further, the Activity in assay [2] and in assay [4] was under 30% each time. For the same compound, the IC50 in assay [3] was 0.279 µM.

Consider `CCc1c(C(=O)NCCc2ccccc2)[nH]c2ccc(Cl)cc12`, for which the inhibition in assay [1] is -6.2%. Also, the Activity in assay [2] and in assay [4] was under 30% each time. For the same compound, the IC50 in assay [3] worked out at 3.15 µM.
